Most compounds without a hit are left out; they make up all but 3.6% or so of the library.
CSC inhib – blocks cancer stem cells; cancer stem cell-like cells viability, luminescence; inhibition, % at 7.5 µM; 1.1% of 300,000 active; in the data active = inhibition above about 75%; inconclusive = no clear call, values can overlap the other calls; tested in HMLE shEcad cells
HIF activator – HIF pathway transcriptional activation | U2OS HRE-luciferase reporter, luminescence; normalized: DMSO 0%, desferrioxamine 100% | activation, % at 7.5 µM (by protocol) | 0.32% of 300,000 active | AID 1910;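 active = mean activation of at least 10% of the iron chelator positive control signal, with at least half of replicates also reaching 10%; inconclusive = mean and replicate majority disagree about reaching 10%; inactive = mean and most replicates under 10%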
SKKanGAS inh – SKKanGAS growth inhibition; AID 1662; 1.3% of 300,000 active; S. pyogenes SKKanGAS, kanamycin growth, BacTiter-Glo, 6 h; inhibition, % at 7.5 µM;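 active = mean replicate score, as percent of positive control median, at least 50; inconclusive = mean below 50 but one replicate at or above 50; inactive = mean and every replicate below 50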;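 also: strain carries kanamycin resistance gene driven by streptokinase promoter and grows in 40 µg/ml kanamycin; loss of luminescence reflects streptokinase promoter inhibition or plain growth inhibition; 0% = median of DMSO wells and 100% = positive control at its reference dose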
T cruzi repl – T. cruzi replication inhibition. T. cruzi beta-gal in NIH3T3, luminescence, 90 h. inhibition, % (test concentration not listed). 1.4% of 300,000 active. AID 1885;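 active = mean inhibition across valid replicates above about 55%, limit read from the data; inconclusive = mean below that limit but half or more replicates reach it; inactive = mean below it, under half of replicates reach it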;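 also: signal also drops with host cell toxicity which is not excluded here; 0% = plate median of DMSO wells and 100% = zero luminescence signal; higher percent means less beta-gal luminescence so fewer parasites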
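Assay system: NIH/3T3 fibroblasts plus reporter T. cruzi. Amount: NIH/3T3 cells, 5,000 per well. Buffer or medium: DMEM, 2% fetal bovine serum. Doses: compound pinned at 50 nL/well, DMSO. Schedule: ≥90 h infection period, 3 h prior cell attachment. Signal: luminescent β-galactosidase signal after 60 min lysis. Read-out: parasite load inhibition, %.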
PfHsp90 set2 – growth inhibition of yeast expressing Plasmodium Hsp90 | S. cerevisiae expressing PfHsp90, BacTiter-Glo ATP, 48 h; yeast lacking PDR1 and PDR3 efflux regulators | inhibition, % at 9.4 µM | 0.32% of 310,000 active | AID 504621;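 active = every replicate shows inhibition above about 80%, whatever the replicate mean, limit read from the data; inconclusive = mean inhibition reaches the set limit but some replicate falls short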;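 also: 0% = DMSO neutral controls and 100% = 20 µM radicicol positive controls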
Beta cell apopt – blocks beta cell apoptosis; AID 435005; INS-1E cytokine-induced death, ATP luminescence, 48 h; percent of positive-control rescue, neutral wells zero; 0.8% of 300,000 active; protection from apoptosis, % (concentration not given with the values);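 active = Every replicate reaches about 75%, or at least half do and their mean reaches it too, limit read from the data; inconclusive = At least half of replicates reach the limit but their mean does not; inactive = Under half of replicates reach the limit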;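 also: 0% = cytokine-treated negative control wells and 100% = positive control rescue; higher means more ATP so stronger rescue from cytokine killing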
An asterisk follows results filed as active; ? = inconclusive; . = no result given.

SMILES | CSC inhib | HIF activator | SKKanGAS inh | T cruzi repl | PfHsp90 set2 | Beta cell apopt
CC(C)Oc1ccc(C(=O)NC2CCCCC2)cc1 | -8 | 4 | -3 | -1 | -23 | 5
CN1CCCN(C(=O)c2ccc(Cl)s2)CC1 | -12 | 0 | -7 | 1 | 6 | 1
Cc1onc(-c2ccccc2)c1C(=O)NC(=S)NNC(=O)c1ccncc1 | -2 | 0 | 35 | -9 | 10 | -5
CCN1CCCC1CNC(=O)c1ccc(Sc2ccccc2Cl)c([N+](=O)[O-])c1 (stereo not drawn) | 74 | -1 | 0 | 28 | . | 9
Cc1ccccc1C(=O)NC1CCN(CC(=O)Nc2ccccc2Cl)CC1 | -6 | -2 | 2 | 8 | -10 | 1
COc1cc(NC(=O)CSc2cc(C)c3cc(C)cc(C)c3n2)c(C(=O)O)cc1OC | -6 | -2 | 44 | -20 | 7 | -4
COc1cccc(-c2sc3ccccc3c2-c2ccc(OCCN3CCCCC3)cc2)c1 | 104* | . | . | . | 29 | 28
CCc1ccc(S(=O)(=O)/N=C2\C=C(Nc3ccc(O)cc3)C(=O)c3ccccc32)cc1 | . | -7 | 109* | 52 | -18 | 115*
Cc1cc(OCCCCCN2CCCC2)ccc1Cl | 55 | 1 | 17 | 67* | 10 | 8
O=C(COC(=O)c1ccc(O)cc1O)c1ccc2c(c1)OCO2 | 5 | 2 | 52* | 0 | 6 | .
Cc1ccc(-c2nc3ccccc3nc2NN)cc1 | -19 | 18* | 7 | 0 | -18 | -1
Cc1ccc(C(=O)NC(Cc2ccccc2C(F)(F)F)C(=O)O)cc1 (stereo not drawn) | . | . | . | . | -2 | .
CCC(=O)c1cn(CC(=O)Nc2ccc(C)cc2C)c2ccccc12 | -8 | -3 | 5 | -25 | 2 | -4
CCn1cc(/C=C/c2cc[n+](C)cc2)c2ccccc21 | 12 | -21 | -5 | 55* | 9 | 85*
O=C(Cn1cnc2c(OCc3ccccc3)ncnc21)NCc1ccccn1 | . | . | . | . | -3 | .
Cc1ccc(NC(=O)c2cc(-c3ccco3)on2)cc1C | -1 | 3 | -14 | -7 | -68 | -2
O=C(NCc1ccncc1)c1ccc(NS(=O)(=O)c2ccc(F)cc2)cc1 | -3 | . | . | . | 16 | -5
Cc1ccc(C(=O)NC(=S)N2CCN(C)CC2)cc1Br | . | -2 | -12 | -13 | 13 | .
Cc1ccc(/C=N/NC(=O)c2nnn(-c3nonc3N)c2CNc2ccccc2)cc1 | -5 | 0 | 9 | 6 | 2 | 0
O=[N+]([O-])c1ccc(S(=O)(=O)N2CCN(Cc3c[nH]c4ccccc34)CC2)cc1 | . | 0 | -4 | 74* | 7 | 0
COc1cc(CNCc2cccc3ccccc23)cc(OC)c1 | 6 | -1 | -6 | 6 | 1 | -2
CCOc1ccccc1C(=O)NCC(=O)NNC(=O)c1cccs1 | -9 | . | . | . | 6 | -3
COc1ccccc1CN1CCCC(CNC(=O)c2cccc3ccccc23)C1 (stereo not drawn) | -10 | -12 | 1 | 61* | -22 | -2
O=C(O)CN1C(=O)/C(=C\c2cc(Br)ccc2OCc2ccccc2F)SC1=S | 54 | 0 | 68* | 3 | -11 | -5
CCOC(=O)[C@@H]1[C@H]2COc3ccc(Br)cc3[C@H]2N2C(=O)N(c3ccc(F)cc3)C(=O)[C@@]12C | 10 | 1 | 17 | 7 | -7 | -7
SMILES | CSC inhib | HIF activator | SKKanGAS inh | T cruzi repl | PfHsp90 set2 | Beta cell apopt
CSCCC(NC(=O)c1ccccc1Br)C(=O)N1CCN(C/C=C/c2ccccc2)CC1 (stereo not drawn) | . | . | . | . | 5 | .
COc1ccc(Sc2ccccc2CN(C)C)cc1OC | . | 0 | 0 | 1 | -5 | -16
C[C@@H]1COC(=O)[C@@H](Cc2ccc(F)cc2)C/C=C\C[C@@H](CC(=O)NCCO)C(=O)N1 | 5 | . | . | . | 0 | 3
CN(c1ccccc1)S(=O)(=O)CS(=O)(=O)N(C)c1ccccc1 | . | . | . | . | -11 | .
O=C1c2ccccc2C2=Nc3ccccc3SC(c3ccc(Cl)cc3)C12 (stereo not drawn) | 127* | 0 | 78* | 47 | 22 | 95*
COc1ccc2oc(-c3ccc(NC(=O)c4ccc(N5CCOCC5)c([N+](=O)[O-])c4)cc3)nc2c1 | 9 | 0 | 8 | -27 | -1 | 14
Cc1ccnc(NC(c2cccnc2)c2ccc3cccnc3c2O)c1 (stereo not drawn) | 1 | 11* | ? | 17 | 10 | -25
CCCc1nc(NC2CCCCC2)c(C#N)c2c1COC(C)(C)C2 | 106* | 0 | 60* | 18 | -11 | 3
O=C1/C(=C\c2ccc3c(c2)OCO3)CCC/C1=C/c1ccc2c(c1)OCO2 | 28 | 0 | 10 | 0 | 20 | 13
CCOC(=O)c1c(C)[nH]c(C(=O)OCc2ccccc2F)c1C | 1 | 11* | -2 | 38 | -1 | 15
Nc1ccc(S(=O)(=O)NNC(=O)C(=O)NNc2ccccc2)cc1 | -6 | 0 | 0 | 67* | -9 | -4
Cc1cccc(Cc2cnc(NC(=O)C3=NCCN3)s2)c1 | 5 | 0 | 3 | -1 | . | 3
CCn1c(=O)n(CCc2ccccc2)c(=O)c2c3c(sc21)CCCC3 | 40 | 0 | -1 | 33 | -5 | 8
Cn1c(=O)c2[nH]c(C=Cc3ccc4c(c3)OCO4)nc2n(C)c1=O | . | . | . | . | -3 | .
Cc1ccc(Cl)cc1N1CCN(C(=O)c2ccc(CN3CCOCC3)cc2)CC1 | 48 | 0 | -1 | 56* | -24 | -1
O=C(CCCNC(=O)c1ccc(Cl)cc1)OCc1cccc(Br)c1 | -6 | 0 | -23 | -8 | 113* | 1
O=C(NC1CCCCC1)c1ccc(S(=O)(=O)NCc2ccco2)cc1 | -8 | 0 | -6 | -22 | -1 | -2
CCN(Cc1ccccc1)S(=O)(=O)c1ccc(C(=O)N(CCCN(C)C)c2nc3cc(C)cc(C)c3s2)cc1 | 102* | 0 | 34 | 45 | . | .
Cc1ccc(NC(=O)Nc2nc3ccccc3s2)cc1NC(=O)Nc1nc2ccccc2s1 | 28 | 1 | 76* | 15 | 8 | 30
CC1=NN(C(N)=S)C(=O)C1N=Nc1cccc(Cl)c1 (stereo not drawn) | 4 | 2 | 3 | -8 | -31 | 18
Cc1onc(-c2ccccc2)c1C(=O)Nc1ccc(S(=O)(=O)N2CCCC2)cc1 | -2 | 87* | -14 | 5 | -29 | 0
CCC(=O)Nc1ccc(C(=O)OCc2ccccc2Cl)cc1 | 11 | 1 | 7 | 61* | 29 | 6
